Results collected from several papers.
Protocols differ between the studies behind these lines.

CSc1nccc(C(=O)N[C@@H](CCC(=O)O)C(=O)N[C@@H](Cc2ccc3ccccc3c2)C(=O)N[C@@H](CC(C)C)C(=O)NC2CC2c2ccccc2)n1 (stereo partly shown) — half-life (metabolic stability; human, plasma): 36.9 h
CC(=O)O[C@@]12CO[C@@H]1C[C@H](O)[C@@]1(C)C(=O)[C@H](O)C3=C(C)[C@@H](OC(=O)[C@H](O)[C@@H](NC(=O)OC(C)(C)C)c4ccccc4)C[C@@](O)([C@@H](OC(=O)c4ccccc4)[C@H]21)C3(C)C — MRT (male Kunming mouse, liver; oral, 20 mg/kg): 5.7 h
C=CS(=O)(=O)c1ccc(Nc2nc(OCC3CCCCC3)c3nc[nH]c3n2)cc1 — MRT(0-t) (male BALB/c mouse, plasma; intravenous, 20 mg/kg, single dose): 0.71 h
NC(=O)N1c2ccccc2C=Cc2ccccc21 — half-life (metabolic stability; human, liver microsomes; 1 µM): > 3 h
O=[N+]([O-])c1ccc(-c2ccc(O)cc2)c2cccnc12 — MRT(0-inf) (male CD-1 mouse, plasma; intravenous, 1 mg/kg): 0.11 h
CCOc1ccc(N(C)S(=O)(=O)c2cc(Cl)sc2C(=O)Nc2cc(Cl)cc(C(=O)O)c2)cc1OC — MRT(0-inf) (male C57BL/6 mouse, plasma; intraperitoneal, 10 mg/kg): 0.781 h
CCC(CC)COC(=O)[C@H](C)N[P@](=O)(OC[C@@H]1C[C@@H](O)[C@H](n2cnc3c(N)ncnc32)O1)Oc1ccccc1 — half-life (metabolic stability; human, liver microsomes; 1 µM): 0.0137 h
CCOC(=O)c1cc(Cl)cc(NC(=O)c2sc(Cl)cc2S(=O)(=O)N(C)c2ccc(OCC)c(OC)c2)c1 — MRT(0-inf) (male C57BL/6 mouse, brain; intraperitoneal, 10 mg/kg): 3.28 h
COc1cc(C(=O)OCCCN2CCCN(CCCOC(=O)c3cc(OC)c(OC)c(OC)c3)CC2)cc(OC)c1OC — MRT(0-inf) (male CD-1 mouse, brain; subcutaneous): 1.72 h
CCN1CCN(Cc2ccc(NC(=O)c3ccc(C)c(NC(=O)c4cncc(-c5cccs5)c4)c3)cc2C(F)(F)F)CC1 — MRT (mouse, plasma; intraperitoneal, 15 mg/kg, single dose): 3.09 h
